Measurements reported in ChEMBL document CHEMBL1131270, “Fluorescent probes for adenosine receptors: synthesis and biology of N6-dansylaminoalkyl-substituted NECA derivatives” (Bioorg Med Chem Lett, 1998).

Columns and labels:
Adenosine receptor A3 = molecular target: T1, Adenosine receptor A3 (Rattus norvegicus, UniProt P28647); assay: Binding affinity for adenosine A3 receptor of rat testis membrane using [3H](R)-PIA
T1 sequence (P28647 whole entry): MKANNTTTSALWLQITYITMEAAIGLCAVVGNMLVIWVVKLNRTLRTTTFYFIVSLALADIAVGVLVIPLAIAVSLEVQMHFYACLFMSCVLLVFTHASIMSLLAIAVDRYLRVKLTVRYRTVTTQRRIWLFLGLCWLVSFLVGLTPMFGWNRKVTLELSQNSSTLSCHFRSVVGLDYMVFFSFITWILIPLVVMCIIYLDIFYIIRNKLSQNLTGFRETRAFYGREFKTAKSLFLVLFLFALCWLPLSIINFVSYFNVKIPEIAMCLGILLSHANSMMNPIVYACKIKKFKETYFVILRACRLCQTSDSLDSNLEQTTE
In short: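 Rat testis membranes were labelled with [3H]-(R)-PIA for A3 binding, with 150 nM DPCPX present to block A1 receptors. Membrane preparation and assay followed an earlier published method. IC50 values were converted to Ki by Cheng–Prusoff and reported as mean ± S.E. of three experiments.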

Adenosine receptor A1 = molecular target: T2, Adenosine receptor A1 (Rattus norvegicus, UniProt P25099); assay: Binding affinity for adenosine A1 receptor of rat cerebral cortex membrane using [3H]CHA; assay type: tissue-based
T2 sequence (P25099 whole entry): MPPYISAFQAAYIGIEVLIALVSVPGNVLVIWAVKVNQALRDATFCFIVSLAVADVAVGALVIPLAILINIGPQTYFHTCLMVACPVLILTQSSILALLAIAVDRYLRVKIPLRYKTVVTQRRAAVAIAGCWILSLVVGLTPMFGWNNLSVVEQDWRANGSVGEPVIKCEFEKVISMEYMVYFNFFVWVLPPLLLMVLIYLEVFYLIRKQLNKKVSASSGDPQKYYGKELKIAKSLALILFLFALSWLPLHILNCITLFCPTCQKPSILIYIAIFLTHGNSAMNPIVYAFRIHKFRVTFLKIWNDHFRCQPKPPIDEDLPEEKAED
In short: (§1)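 Competition binding on rat membrane preparations: cerebral cortex for A1 with [3H]-CHA, striatum for A2 with [3H]-CGS 21680. Membrane preparation and assay followed an earlier published method. IC50 values were converted to Ki with the Cheng–Prusoff equation and reported as mean ± S.E. of three experiments.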

Adenosine A2 receptor = Adenosine A2 receptor (Rattus norvegicus, UniProt P29276+P30543); assay: Binding affinity for adenosine A2 receptor of rat striatal membrane using [3H]CGS-21680; in short: as §1

CCNC(=O)[C@H]1OC(n2cnc3c(NCCCCCCCCCCCCNS(=O)(=O)c4cccc5c(N(C)C)cccc45)ncnc32)[C@H](O)[C@@H]1O (stereo partly drawn)
Ki (Adenosine receptor A3): 2500 nM | Ki (Adenosine receptor A1): 3400 nM | Ki (Adenosine A2 receptor): > 10000 nM

CCNC(=O)[C@H]1OC(n2cnc3c(NCCCNS(=O)(=O)c4cccc5c(N(C)C)cccc45)ncnc32)[C@H](O)[C@@H]1O (stereo partly drawn)
Ki (Adenosine receptor A3): 1800 nM | Ki (Adenosine receptor A1): 42 nM | Ki (Adenosine A2 receptor): 4300 nM

CCNC(=O)[C@H]1OC(n2cnc3c(NCCCCNS(=O)(=O)c4cccc5c(N(C)C)cccc45)ncnc32)[C@H](O)[C@@H]1O (stereo partly drawn)
Ki (Adenosine receptor A3): 2000 nM | Ki (Adenosine receptor A1): 70 nM | Ki (Adenosine A2 receptor): 9500 nM

CCNC(=O)[C@H]1OC(n2cnc3c(NCCCCCCCCCCNS(=O)(=O)c4cccc5c(N(C)C)cccc45)ncnc32)[C@H](O)[C@@H]1O (stereo partly drawn)
Ki (Adenosine receptor A3): 1100 nM | Ki (Adenosine receptor A1): 234 nM | Ki (Adenosine A2 receptor): > 10000 nM

CCNC(=O)[C@H]1OC(n2cnc3c(NCCCCCCCCNS(=O)(=O)c4cccc5c(N(C)C)cccc45)ncnc32)[C@H](O)[C@@H]1O (stereo partly drawn)
Ki (Adenosine receptor A3): 252 nM | Ki (Adenosine receptor A1): 111 nM | Ki (Adenosine A2 receptor): > 10000 nM

CCNC(=O)[C@H]1OC(n2cnc3c(NCCCCCCNS(=O)(=O)c4cccc5c(N(C)C)cccc45)ncnc32)[C@H](O)[C@@H]1O (stereo partly drawn)
Ki (Adenosine receptor A3): 3600 nM | Ki (Adenosine receptor A1): 27 nM | Ki (Adenosine A2 receptor): 4300 nM
